Data on 7 compounds can be found in ChEMBL document CHEMBL2424630, “Synthesis and antioxidant evaluation of (S,S)- and (R,R)-secoisolariciresinol diglucosides (SDGs)” (Bioorg Med Chem Lett, 2013).

For test [1], the system named is Radical scavenging activity. Nature of the test: Antioxidant activity assessed as DPPH radical scavenging activity incubated for 20 mins under dark condition by spectrophotometric analysis. The test is classed as functional. Background: Loss of DPPH colour is used to gauge radical scavenging.
Test [2] deals with Radical scavenging activity. The test is described as follows: Antioxidant activity assessed as DPPH radical scavenging activity at 5 to 500 uM incubated for 20 mins under dark condition by spectrophotometric analysis. The test is classed as functional.
Test [3] is described as follows: Antioxidant activity assessed as reduction of K3FeCN6 by spectrophotometric analysis in presence of FeCl3. The test is classed as functional. In short, it runs like this:
(§1)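 Reducing power: reduction of K3FeCN6 in the presence of FeCl3, read as absorbance of the ferric-ferrous complex. Response was linear over 1–100 μM, and the regression equation from that range gave EC50. Values are mean ± standard deviation, n = 3.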

A short description of test [4]: Antioxidant activity assessed as reduction of K3FeCN6 at 1 to 500 uM by spectrophotometric analysis in presence of FeCl3. The test is classed as functional. In outline: as §1
A short description of test [5]: Ratio of alpha-tocopherol EC50 to compound EC50 for reduction of K3FeCN6. The test is classed as functional.
A short description of test [6]: Ratio of ascorbic acid acid EC50 to compound EC50 for reduction of K3FeCN6.
A short description of test [7]: Antioxidant activity assessed as peroxyl radical scavenging activity at 8 uM to 1 mM by fluorescence assay relative to trolox. The class given is functional. In short, it runs like this: (§2)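 ORAC assay: peroxyl radicals were generated by AAPH, and oxidation of fluorescein was measured. Results are expressed as Trolox equivalents, calculated from concentrations within the linear part of the calibration curve. Values are mean ± standard deviation, n = 3.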

The nature of test [8]: Antioxidant activity assessed as trolox equivalents of peroxyl radical scavenging activity by fluorescence assay. The test is classed as functional. In outline:
as §2

Test [9] in a line: Antioxidant activity assessed as hydroxyl radical scavenging activity at 8 uM to 1 mM by fluorescence assay relative to gallic acid. The test is classed as functional. In outline: (§3)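 HORAC assay: hydroxyl radicals were generated from hydrogen peroxide by Fenton reaction, and oxidation of fluorescein was measured. Results are expressed as gallic acid equivalents, calculated from concentrations within the linear part of the calibration curve. Values are mean ± standard deviation, n = 3.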

Test [10] in a line: Antioxidant activity assessed as gallic acid equivalents of hydroxyl radical scavenging activity by fluorescence assay. The class given is functional. In short, it runs like this:
as §3

Calls of active or inactive are those of the source. The rule behind the calls is not given here.

One may read the EC50 as the concentration at which the effect is half-maximal. In the case of `Cc1c(C)c2c(c(C)c1O)CC[C@@](C)(CCC[C@H](C)CCC[C@H](C)CCCC(C)C)O2` [ALPHA-TOCOPHEROL], the EC50 in [1] was found to be 133 µM; in [3], 945 µM. In addition, the outcome in [2] and in [4] was Active.
Take `COc1cc(C[C@@H](CO[C@@H]2O[C@H](CO)[C@@H](O)[C@H](O)[C@H]2O)[C@H](CO[C@@H]2O[C@H](CO)[C@@H](O)[C@H](O)[C@H]2O)Cc2ccc(O)c(OC)c2)ccc1O`: the Ratio EC50 in test [5] and in [6] was 3 throughout. Besides, the EC50 is 124 µM in test [1] and 332 µM in test [3]. Further, the outcome in test [2] and in test [4] was Active. Moreover, the fold change (FC) in [7] and in [9] was 2 each time. For the same compound, the Activity in test [8] is 2.2 equiv; in test [3] it was “Dose-dependent effect”.
On to `O=C1O[C@H]([C@@H](O)CO)C(O)=C1O` [ASCORBIC ACID], for which the EC50 in test [1] was 440 µM; in test [3], 1130 µM. Further, the result in test [2] and in test [4] was Active.
For the compound `COc1cc(C[C@H](CO[C@@H]2O[C@H](CO)[C@@H](O)[C@H](O)[C@H]2O)[C@@H](CO[C@@H]2O[C@H](CO)[C@@H](O)[C@H](O)[C@H]2O)Cc2ccc(O)c(OC)c2)ccc1O` (stereo in doubt; form 2) [(+)-SECOISOLARICIRESINOLDIGLUCOSIDE], the half-maximal effective concentration (EC50) in test [1] was determined as 158 µM; in test [3], 292 µM.
As to `COc1cc(C[C@H](CO[C@@H]2O[C@H](CO)[C@@H](O)[C@H](O)[C@H]2O)[C@@H](CO[C@@H]2O[C@H](CO)[C@@H](O)[C@H](O)[C@H]2O)Cc2ccc(O)c(OC)c2)ccc1O` (stereo in doubt; form 1), the outcome in test [2] and in test [4] was Active. Also, the fold change (FC) in [7] was found to be 2. Besides, the Activity in test [8] is 2.55 equiv; in test [10], 3.68 equiv; in test [3] it was “Dose-dependent effect”.
As to `COc1cc(C[C@H](CO[C@@H]2O[C@H](CO)[C@@H](O)[C@H](O)[C@H]2O)[C@@H](CO[C@@H]2O[C@H](CO)[C@@H](O)[C@H](O)[C@H]2O)Cc2ccc(O)c(OC)c2)ccc1O` (stereo in doubt; form 2), the Ratio EC50 in test [5] and in test [6] was 3 each time. Besides, the outcome in test [2] and in [4] was Active. In addition, the fold change (FC) in test [7] and in test [9] was 2 in each case. For the same compound, the Activity in [8] was 3.03 equiv; in test [3] it was “Dose-dependent effect”.
On to `COc1cc(C[C@H](CO[C@@H]2O[C@H](CO)[C@@H](O)[C@H](O)[C@H]2O)[C@@H](CO[C@@H]2O[C@H](CO)[C@@H](O)[C@H](O)[C@H]2O)Cc2ccc(O)c(OC)c2)ccc1O` (stereo in doubt; form 1) [(+)-SECOISOLARICIRESINOLDIGLUCOSIDE], for which the concentration giving a half-maximal response (EC50) in test [1] turned out to be 83.9 µM; in test [3], 275 µM.
